This is a sample that favours compounds with a hit; in the whole collection about 1.7% have one here.
LMPTP inh – blocks human LMPTP phosphatase | inhibition, % at 20 µM | 360,000 compounds, 0.22% hits | AID 651560 | recombinant LMPTP-A, OMFP fluorogenic substrate, fluorescence intensity;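 active means compounds that cut the enzyme signal by at least half of the control window in the single-dose screen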;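 further: plate controls were DMSO wells with enzyme plus substrate for no effect and substrate without enzyme for full effect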
Target sequence (P24666 whole entry, looked up): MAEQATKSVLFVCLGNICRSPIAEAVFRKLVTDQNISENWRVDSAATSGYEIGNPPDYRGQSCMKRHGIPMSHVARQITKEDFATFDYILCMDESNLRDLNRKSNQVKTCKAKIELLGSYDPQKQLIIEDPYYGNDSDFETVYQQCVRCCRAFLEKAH
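test system = LMPTP-A | amount = 0.625 nM LMPTP-A final | reagent = fluorogenic phosphatase substrate OMFP at 400 µM final | incubation = 50 min at room temperature | benchmarks = no-enzyme low control, uninhibited high control | medium = Bis-Tris pH 6.0, DTT, detergent | signal = fluorescence intensity of OMFP turnover product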
Scp1 inh – blocks human Scp-1 phosphatase activity. Q9GZU7. Recombinant Scp1, phosphopeptide, malachite green phosphate absorbance. inhibition, % at 20 µM. 340,000 compounds, 0.88% hits. AID 493091;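 active means inhibition above about 50% at 20 µM, limit read from the data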;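 further: plate controls were DMSO wells with enzyme for no effect and wells lacking enzyme for full effect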
Target sequence (Q9GZU7 76-261 limits assumed): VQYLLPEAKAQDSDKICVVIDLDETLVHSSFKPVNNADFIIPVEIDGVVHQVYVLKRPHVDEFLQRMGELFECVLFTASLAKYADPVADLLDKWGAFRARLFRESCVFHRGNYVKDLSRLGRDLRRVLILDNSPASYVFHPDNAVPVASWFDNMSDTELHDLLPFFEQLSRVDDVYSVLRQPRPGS
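assay system = SCP-1 phosphatase catalytic domain, residues 76-261 | buffer or medium = 50 mM Tris acetate pH 5.5, 0.005% Tween-20, 10 mM MgCl2 | incubation = enzyme reaction 45 min at room temperature, colour 5 min, stabilisation 30 min | signal = Phosphate-binding colour reagent, absorbance read at 630 nm | measure = % inhibition at 20 µM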
DNMT1 inh – DNMT1 (human) enzyme inhibition; DNMT1 molecular beacon, Hinp1I cleavage, fluorescence; inhibition (reported as % activation of signal), % at 10 µM; 360,000 compounds, 0.83% hits; in the data active means inhibition above about 50%
STEP inh – blocks human striatal-enriched tyrosine phosphatase; P54829; recombinant STEP, OMFP fluorogenic substrate, fluorescence; inhibition, % at 20 µM; 360,000 compounds, 0.25% hits; AID 588621;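 active means inhibition at 20 µM, scaled per plate between control wells, above about 37%, limit read from the data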;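 further: 0% = DMSO with enzyme and substrate and 100% = substrate only without enzyme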
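System: isolated STEP enzyme; schedule: 20 min enzyme reaction at room temperature, protected from light; medium: Bis-Tris buffer pH 6.0, 2.5 mM DTT, 0.005% Tween 20; signal: fluorescence, 480/540 nm; dosing: single compound dose of 20 µM, 1% DMSO final; also added: OMFP substrate, 25 µM final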
SUMO1 PPI mod – SUMO1-SIM interaction modulation; SUMO1 binding to a labelled peptide, TR-FRET, 1 h; inhibition, % at 20 µM; 360,000 compounds, 0.33% hits; AID 602429; in the data active means inhibition above about 37%
Target sequence (P63165 whole entry, looked up): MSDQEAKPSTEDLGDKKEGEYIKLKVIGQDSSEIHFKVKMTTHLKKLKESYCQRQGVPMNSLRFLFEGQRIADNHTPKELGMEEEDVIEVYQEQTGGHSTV
DNMT1 inh conf – DNMT1 inhibition confirmation, single concentration. shares compounds with DNMT1 inh. DNMT1 molecular beacon HinP1I cleavage, fluorescence. inhibition, % at 10 µM. 2,300 compounds, 8% hits. AID 602385;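 active means average inhibition of at least 30% in the single-concentration confirmation test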
DNMT1 interf – shows spectral interference in the DNMT1 beacon assay | AID 602387 | 2,300 compounds, 1% hits | shares compounds with DNMT1 inh | activation (fluorescence interference), % at 10 µM | DNMT1 molecular beacon spectral interference counterscreen, fluorescence 485/520;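 active means activation of at least 30% at 10 µM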;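 further: DNMT1 catalytic domain with a HinP1I cleavage step and a FAM/dabcyl DNA beacon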
Numbers without * were called inactive; . = no result shown.

SMILES	LMPTP inh	Scp1 inh	DNMT1 inh	STEP inh	SUMO1 PPI mod	DNMT1 inh conf	DNMT1 interf
COc1cc(C(=O)N(Cc2ccccc2)c2cccc(C)c2)ccc1OCC(=O)N1CCOCC1	0	.	1	2	-2	.	.
S=c1[nH]nc(-c2ccncc2)n1/N=C/c1cn(-c2ccccc2)nc1-c1ccc(Cl)cc1	2	12	75*	2	0	1	6
CC(C)(C)n1nnnc1C(c1ccccc1)N1CCCN(Cc2ccc(F)cc2)CC1 (centres undefined)	-1	.	.	.	-1	.	.
O=C1/C(=C\c2cccc(O)c2O)SC(=S)N1Cc1ccccc1	4	-20	-22	18	-11	.	.
O=C(N/N=C/c1cccn1-c1ccc(O)cc1)c1cccc2ccccc12	0	-9	3	-3	5	.	.
Cc1cccc(-c2n[nH]c(=S)n2/N=C/C=C/c2ccco2)c1	16	-23	66*	4	8	2	4
O=C1c2oc3ccc(Cl)cc3c(=O)c2C(c2cccc(Br)c2)N1CCO (centres undefined)	0	-3	61*	0	-13	1	3
CC(=O)Nc1cccc(-c2ccnc3c2CC(C)(C(=O)Nc2cccc(Oc4ccccc4)c2)O3)c1 (centres undefined)	5	.	-26	0	4	.	.
O=C(/C=C/c1ccc(Br)o1)NCc1ccccc1	34	-2	74*	2	11	9	4
O=C1NC[C@@H](CCCCN2C[C@H](Cc3ccc(O)cc3)N(Cc3ccccc3)C(=O)C2=O)N(CCC2CCCCC2)C1=O	-1	.	.	.	2	.	.
COC(=O)c1ccccc1NC(=O)c1cc(-c2cccs2)on1	5	0	56*	2	0	3	-3
Cc1cccc(-n2cnc(C(=O)N/N=C\c3ccc(Br)cc3)c2)n1	1	-2	52*	3	0	2	-2
COc1cc2c(C#N)c(N3CCN(C)CC3)nc(N)c2c(N)n1	3	.	-20	-4	8	.	.
COc1ccccc1OCCSc1nc2ccccc2n1CC(=O)O	-3	.	80*	0	35	5	4
CSc1ccc(/C=C(/NC(=O)c2ccc(C)cc2)C(=O)Nc2cccc(C)c2)cc1	0	-3	55*	1	1	0	2
O=C1COc2ccccc2N1Cc1ccc(Cl)cc1	0	-7	2	-1	-2	.	.
Cc1cc(OC(C(=O)O)c2ccccc2)c2c(C)c(Cc3ccccc3)c(=O)oc2c1 (centres undefined)	0	-5	88*	4	-2	2	6
Clc1ccccc1-c1ccc(/C=N/Nc2nncc(-c3ccccc3)n2)o1	4	-2	69*	8	0	-1	-5
COc1ccc(/C=N/NC(=O)c2ccc(NC(=O)c3cccc([N+](=O)[O-])c3)cc2)c(OC)c1	0	-3	-26	0	8	.	.
CCCCCC(=O)N1CC2(CC(c3cccc(NC(=O)[C@@H]4CCC(=O)N4)c3)=NO2)C[C@@H]1C(N)=O (some centres undefined)	-1	0	6	-2	0	.	.
COc1ccc(CCNC(=O)Cc2cc3c(cc2[N+](=O)[O-])OCO3)cc1OC	-1	5	-7	-2	-27	.	.
COc1cc(OC)cc(-n2nnnc2SCC(=O)N2CCCC2)c1	-3	-5	-2	-2	-2	.	.
CCCc1c(C)[nH]c2ccc(C(=O)O)cc2c1=S	9	39	93*	4	96*	15	1
Cc1ccn2cc(CCNC(=O)CC(C)(C)C)nc2c1	1	-15	-1	-3	3	.	.
CC(C)[C@@H]1Cc2[nH]n(C)c(=O)c2[C@H](c2ccc(F)cc2)O1	-1	.	.	.	0	.	.
